Drawing on PubChem BioAssay AID463152 (The Scripps Research Institute Molecular Screening Center, 2010), this text covers IC50 for one compound.

The pIC50 is the IC50 on a negative log10 scale, so that one unit is a factor of ten.

pIC50: −log10 of the molar value.

In this assay the target is Nuclear receptor ROR-alpha (Homo sapiens) (UniProt P35398). The assay can be described thus: dose-dependent lowering of GAL4-RORa luciferase – cell-based, luminescence, assay provider, RORA inverse agonist project, dose response (AID 463152). To be noted: HEK293T GAL4-RORa LBD luciferase reporter, 20 h. The method in brief:
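Assay system – HEK293T with GAL4-RORα LBD and UAS-luciferase reporter · Times – 20 h compound treatment · Signal – luciferase luminescence · Read-out basis – IC50 from four-parameter fit of signal relative to DMSO · Control set – DMSO-treated wells as reference · Replicates – n of 8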
(In general: A reporter such as luciferase makes a cellular process visible.)

Nuclear receptor ROR-alpha (Homo sapiens), sequence (P35398 whole entry, looked up, the tested form may be a part): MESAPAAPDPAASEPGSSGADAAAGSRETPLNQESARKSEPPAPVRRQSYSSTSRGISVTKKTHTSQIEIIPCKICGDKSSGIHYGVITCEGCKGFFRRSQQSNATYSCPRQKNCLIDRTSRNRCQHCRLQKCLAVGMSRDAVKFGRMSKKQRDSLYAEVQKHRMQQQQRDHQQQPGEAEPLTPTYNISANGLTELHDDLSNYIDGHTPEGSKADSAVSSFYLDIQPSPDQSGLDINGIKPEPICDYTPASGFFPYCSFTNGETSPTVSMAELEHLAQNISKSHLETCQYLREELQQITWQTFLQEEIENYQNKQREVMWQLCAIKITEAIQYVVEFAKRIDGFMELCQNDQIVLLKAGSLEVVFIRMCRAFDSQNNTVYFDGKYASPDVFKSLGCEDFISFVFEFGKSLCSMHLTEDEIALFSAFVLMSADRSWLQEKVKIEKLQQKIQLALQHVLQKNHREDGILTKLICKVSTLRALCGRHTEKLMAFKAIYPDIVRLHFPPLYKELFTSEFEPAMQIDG

Consider `O=S(=O)(Nc1ccc(C(O)(C(F)(F)F)C(F)(F)F)cc1)c1cccs1`, for which the pIC50 is 6.32.
